Assay results: PMC12435242 (Proceedings of the National Academy of Sciences of the …, 2025)

Assays:
SV2A [1] = biological target: SV2A (Homo sapiens, UniProt Q7L0J3); assay: 3H-UCB-J binding with or without UCB1244283; details: Kd of 3H-UCB-J binding to SV2A
[2] = tested on: SV2A compared to SV2B and SV2C; details: cited from earlier work
SV2A-D670A = SV2A-D670A (Homo sapiens, UniProt Q7L0J3, D670A); assay: 3H-LEV binding with or without UCB1244283, primary site mutant
SV2A-W300A = SV2A-W300A (Homo sapiens, UniProt Q7L0J3, W300A); assay: as above
SV2A-W300A, sequence (Q7L0J3 65-742 W300A limits assumed): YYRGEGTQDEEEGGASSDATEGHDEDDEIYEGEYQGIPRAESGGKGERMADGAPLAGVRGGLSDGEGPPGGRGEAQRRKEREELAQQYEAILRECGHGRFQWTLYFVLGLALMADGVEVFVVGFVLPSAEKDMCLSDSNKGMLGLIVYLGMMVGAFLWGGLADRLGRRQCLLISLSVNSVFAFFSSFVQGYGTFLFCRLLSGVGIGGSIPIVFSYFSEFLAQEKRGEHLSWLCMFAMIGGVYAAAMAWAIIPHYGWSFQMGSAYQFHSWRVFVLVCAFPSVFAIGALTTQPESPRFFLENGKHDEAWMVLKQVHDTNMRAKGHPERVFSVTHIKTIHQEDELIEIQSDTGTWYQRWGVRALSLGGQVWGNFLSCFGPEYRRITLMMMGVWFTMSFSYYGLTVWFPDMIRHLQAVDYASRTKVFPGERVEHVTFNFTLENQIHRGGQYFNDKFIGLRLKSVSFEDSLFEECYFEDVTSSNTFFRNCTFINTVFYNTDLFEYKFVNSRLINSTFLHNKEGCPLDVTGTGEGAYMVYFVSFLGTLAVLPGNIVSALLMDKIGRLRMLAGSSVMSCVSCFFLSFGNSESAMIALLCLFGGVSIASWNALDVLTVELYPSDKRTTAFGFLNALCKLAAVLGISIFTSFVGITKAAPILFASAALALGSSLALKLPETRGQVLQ

[3] = biological target: wild-type SV2A (SV2AΔ64-mVenus) (Homo sapiens, UniProt Q7L0J3); assay: 3H-LEV filter binding, concentration-response of UCB1244283
wild-type SV2A (SV2AΔ64-mVenus), sequence (Q7L0J3 65-742 limits assumed, stated change not applied): as the sequence (Q7L0J3 65-742 W300A limits assumed) above, with A236W counted along it
Outline: (§1)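 Human SV2AΔ64 (C-terminal mVenus/TwinStrep/His10), wild-type or point mutant, PEI-transfected into suspension tsA201 cells. Membranes harvested 48–60 h later and loaded at equal SV2A by FSEC. Incubated 45 min on ice with 3.3 µM 3H-LEV and test compound 1 nM–30 µM; nonspecific binding defined with 1 mM PSL. PEI-soaked glass-fibre filtration, scintillation counting. EC50 by three-parameter log(agonist) fit; triplicate; mean ± SEM.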

SV2A-F184A = SV2A-F184A (Homo sapiens, UniProt Q7L0J3, F184A); assay: as above
SV2A-F184A, sequence (Q7L0J3 65-742 F184A limits assumed): as the sequence (Q7L0J3 65-742 W300A limits assumed) above, with F120A, A236W counted along it
Outline: as §1

SV2A-F188A = SV2A-F188A (Homo sapiens, UniProt Q7L0J3, F188A); assay: as above
SV2A-F188A, sequence (Q7L0J3 65-742 F188A limits assumed): as the sequence (Q7L0J3 65-742 W300A limits assumed) above, with F124A, A236W counted along it
Outline: as §1

SV2A-G659C = SV2A-G659C (Homo sapiens, UniProt Q7L0J3, G659C); assay: 3H-LEV filter binding, concentration-response of UCB1244283
SV2A-G659C, sequence (Q7L0J3 65-742 G659C limits assumed): as the sequence (Q7L0J3 65-742 W300A limits assumed) above, with A236W, G595C counted along it

SV2A A308S mutant = SV2A A308S mutant (Homo sapiens, UniProt Q7L0J3, A308S); assay: 3H-LEV filter binding, concentration-response of UCB1244283; details: 3H-LEV 3.3 µM
SV2A A308S mutant, sequence (Q7L0J3 65-742 A308S limits assumed): as the sequence (Q7L0J3 65-742 W300A limits assumed) above, with A236W, A244S counted along it
Outline: (§2)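 Membranes came from tsA201 cells transfected with PEI and harvested at 48–60 h. Cells expressed human SV2A mutants lacking residues 1–64, tagged C-terminally with mVenus/TwinStrep/His10. Equal protein per FSEC was used. Incubation was 45 min on ice with 3H-LEV 3.3 µM plus test compound, 1 nM–30 µM final. Nonspecific binding was set with 1 mM unlabeled PSL. Filtration used 1% PEI-soaked glass-fibre filters, with an ice-cold TBS150 wash, then scintillation counting. Assays were run in triplicate and fitted to a three-parameter log(agonist)–response curve.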

SV2A T465A mutant = SV2A T465A mutant (Homo sapiens, UniProt Q7L0J3, T465A); assay: as above; details: 3H-LEV 3.3 µM
SV2A T465A mutant, sequence (Q7L0J3 65-742 T465A limits assumed): as the sequence (Q7L0J3 65-742 W300A limits assumed) above, with A236W, T401A counted along it
Outline: as §2

SV2A L655Q mutant = SV2A L655Q mutant (Homo sapiens, UniProt Q7L0J3, L655Q); assay: as above; details: 3H-LEV 3.3 µM
SV2A L655Q mutant, sequence (Q7L0J3 65-742 L655Q limits assumed): as the sequence (Q7L0J3 65-742 W300A limits assumed) above, with A236W, L591Q counted along it
Outline: as §2

SV2A G659N mutant = SV2A G659N mutant (Homo sapiens, UniProt Q7L0J3, G659N); assay: as above; details: 3H-LEV 3.3 µM
SV2A G659N mutant, sequence (Q7L0J3 65-742 G659N limits assumed): as the sequence (Q7L0J3 65-742 W300A limits assumed) above, with A236W, G595N counted along it
Outline: as §2

SV2A [4] = details: cited from earlier work
[5] = tested on: SV2A in human brain membranes; details: cited from earlier work
sound-sensitive mice = details: cited from earlier work
PSL-bound SV2A complex = details: cited from earlier work
all SV2 members (SV2s) = details: cited from earlier work
[6] = by slowing the rate of dissociation

SV2A (Homo sapiens, UniProt Q7L0J3), sequence (Q7L0J3 65-742 limits assumed): as the sequence (Q7L0J3 65-742 W300A limits assumed) above, with A236W counted along it
SV2A-D670A, sequence (Q7L0J3 65-742 D670A limits assumed): as the sequence (Q7L0J3 65-742 W300A limits assumed) above, with A236W, D606A counted along it

`Cc1cnccc1CN1C[C@@H](c2cc(F)c(F)c(F)c2)CC1=O` [UCB-J, (4R)-1-((3-Methyl-4-pyridinyl)methyl)-4-(3,4,5-trifluorophenyl)-2-pyrrolidinone] gave a Kd (SV2A [1]; in the absence of UCB1244283) of 5.3 ± 0.8 nM and a Kd (SV2A [1]; in the presence of saturating UCB1244283) of 6 ± 1 nM.
In the case of `CCC[C@@H]1CC(=O)N([C@@H](CC)C(N)=O)C1` [BRV, (2S)-2-((4R)-2-oxo-4-propylpyrrolidin-1-yl)butanamide], the “higher affinity for SV2A compared to SV2B and SV2C” value [2] is listed as “at least 100 fold”.
For `CC[C@@H](C(N)=O)N1CCCC1=O` [LEV, 2S-(2-oxo-1-pyrrolidinyl)butanamide], the “LEV binding to mutant” value (SV2A-D670A; D670A, with or without UCB1244283) is listed as “unable to measure any significant LEV binding”, the “LEV binding to mutant” value (SV2A-W300A; W300A, with or without UCB1244283) is listed as “unable to measure any significant LEV binding” and the “higher affinity for SV2A compared to SV2B and SV2C” value [2] is listed as “at least 100 fold”.
For `COc1ccccc1NC(=O)CC(C)Cc1cc(C)cc(C)c1` (centres unmarked) [UCB1244283, 4-(3,5-dimethylphenyl)-N-(2-methoxyphenyl)-3-methylbutanamide], the EC50 [3] was 700 ± 300 nM, the “increase in specific counts of 3H-LEV binding” value ([3]; saturating 3H-LEV (~4 µM), with vs without UCB1244283 30 µM) was ~ 2 fold and the EC50 (SV2A-F184A) was 200 ± 40 nM. For the same compound, the “enhancement of EC50 for UCB1244283 compared to wild-type” value (SV2A-F184A; F184A mutant) was ~ 3 fold, the EC50 (SV2A-F188A) was 70 ± 10 nM and the “enhancement of EC50 for UCB1244283 compared to wild-type” value (SV2A-F188A; F188A mutant) was roughly 9 fold. For the same compound, the EC50 (SV2A-G659C) was 1000 ± 800 nM, the “reduction in Bmax of 3H-LEV binding compared to wild-type” value (SV2A-G659C; G659C mutant, with UCB1244283) was ~ 4 fold and the “change in LEV binding on addition of UCB1244283” value (“change in LEV binding” for short) (SV2A A308S mutant) was “do not show a significant change in LEV binding”. The “change in LEV binding” value (SV2A T465A mutant) was “do not show a significant change in LEV binding”, the “change in LEV binding” value (SV2A L655Q mutant) was “do not show a significant change in LEV binding” and the “change in LEV binding” value (SV2A G659N mutant) was “do not show a significant change in LEV binding”. For the same compound, the “effect on maximum specific binding (Bmax) of 3H-LEV” value (SV2A-D670A; UCB1244283 30 µM, 3H-LEV 3.3 µM, SV2A-D670A) was “does not enhance”, the “effect on maximum specific binding (Bmax) of 3H-LEV” value (SV2A-W300A; UCB1244283 30 µM, 3H-LEV 3.3 µM, SV2A-W300A) was “does not enhance” and the “increase in binding affinity for BRV on incubation of UCB1244283 with SV2A” value (SV2A [4]; [6]) was 10 fold. The “increase in binding affinity for LEV on incubation of UCB1244283 with SV2A” value (SV2A [4]; [6]) was 2.5 fold, the “increase in maximum binding capacity (Bmax) for BRV” value (SV2A [4]; with UCB1244283) was 1.4 fold and the “increase in maximum binding capacity (Bmax) for LEV” value (SV2A [4]; with UCB1244283) was “twofold”. The “effect of UCB1244283 on BRV binding” value [5] was “increases both the Bmax and binding affinity”, the “effect of UCB1244283 on LEV binding” value [5] was “only increases the Bmax” and the protection against seizures (sound-sensitive mice) was “protection against both tonic and clonic seizures”. The “binding to the PSL-bound SV2A complex” value (PSL-bound SV2A complex) was “does not bind”.
For `COCc1nn2c(CN3CC(CC(F)(F)Cl)CC3=O)c(C(F)(F)F)nc2s1` (single isomer, unassigned) [PSL], the “affinity for all SV2 members” value (all SV2 members (SV2s)) is given as “nanomolar affinity”.
